# Test system: Enterococcus faecalis
# Test: Antibacterial activity against Enterococcus faecalis 10-7 after 18 to 24 hrs by NCCLS method
# Type: functional
# In short: (§1)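 Standard NCCLS (M100-S11) MIC testing against Gram-positive and Gram-negative strains. Plates were incubated at 35 °C for 18–24 h. The MIC was read as the lowest concentration giving complete inhibition of visible bacterial growth.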
row,Compound,MIC [mg/L]
1,COc1cc(CN2CCN(c3cc4c(cc3F)c(=O)c(C(=O)O)cn4C3CC3)CC2)cc(OC)c1,> 128

# Test system: Escherichia coli
# Test: Antibacterial activity against Escherichia coli 10-2 after 18 to 24 hrs by NCCLS method
# Type: functional
# In short: as §1
row,Compound,MIC [mg/L]
1,COc1cc(CN2CCN(c3cc4c(cc3F)c(=O)c(C(=O)O)cn4C3CC3)CC2)cc(OC)c1,> 128

# Test system: Klebsiella pneumoniae
# Test: Antibacterial activity against extended spectrum beta-lactamases producing Klebsiella pneumoniae 10-1 after 18 to 24 hrs by NCCLS method
# Type: functional
# In short: as §1
row,Compound,MIC [mg/L]
1,COc1cc(CN2CCN(c3cc4c(cc3F)c(=O)c(C(=O)O)cn4C3CC3)CC2)cc(OC)c1,> 128

# Test system: Pseudomonas aeruginosa
# Test: Antibacterial activity against Pseudomonas aeruginosa 10-18 after 18 to 24 hrs by NCCLS method
# Type: functional
# In short: as §1
row,Compound,MIC [mg/L]
1,COc1cc(CN2CCN(c3cc4c(cc3F)c(=O)c(C(=O)O)cn4C3CC3)CC2)cc(OC)c1,128

# Test system: Escherichia coli
# Test: Antibacterial activity against extended spectrum beta-lactamases producing Escherichia coli 10-2 after 18 to 24 hrs by NCCLS method
# Type: functional
# In short: as §1
row,Compound,MIC [mg/L]
1,COc1cc(CN2CCN(c3cc4c(cc3F)c(=O)c(C(=O)O)cn4C3CC3)CC2)cc(OC)c1,> 128

# Test system: Staphylococcus aureus
# Test: Antibacterial activity against methicillin-sensitive Staphylococcus aureus 10-11 after 18 to 24 hrs by NCCLS method
# Type: functional
# In short: as §1
row,Compound,MIC [mg/L]
1,COc1cc(CN2CCN(c3cc4c(cc3F)c(=O)c(C(=O)O)cn4C3CC3)CC2)cc(OC)c1,1

# Test system: Pseudomonas aeruginosa
# Test: Antibacterial activity against Pseudomonas aeruginosa 10-5 after 18 to 24 hrs by NCCLS method
# Type: functional
# In short: as §1
row,Compound,MIC [mg/L]
1,COc1cc(CN2CCN(c3cc4c(cc3F)c(=O)c(C(=O)O)cn4C3CC3)CC2)cc(OC)c1,64

# Test system: Mycobacterium tuberculosis
# Test: Antimycobacterial activity against Mycobacterium tuberculosis H37Rv ATCC 27294 by microplate alamar blue assay
# Type: functional
# In short: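 Microplate Alamar Blue fluorescence assay on strain H37Rv ATCC 27294. MIC was the lowest concentration cutting fluorescence by ≥90% against the mean of replicate bacterium-only controls.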
row,Compound,MIC [mg/L]
1,COc1cc(CN2CCN(c3cc4c(cc3F)c(=O)c(C(=O)O)cn4C3CC3)CC2)cc(OC)c1,2

# Test system: Staphylococcus epidermidis
# Test: Antibacterial activity against methicillin-sensitive Staphylococcus epidermidis 10-11 after 18 to 24 hrs by NCCLS method
# Type: functional
# In short: as §1
row,Compound,MIC [mg/L]
1,COc1cc(CN2CCN(c3cc4c(cc3F)c(=O)c(C(=O)O)cn4C3CC3)CC2)cc(OC)c1,4

# Test system: Enterococcus faecalis
# Test: Antibacterial activity against Enterococcus faecalis 10-6 after 18 to 24 hrs by NCCLS method
# Type: functional
# In short: as §1
row,Compound,MIC [mg/L]
1,COc1cc(CN2CCN(c3cc4c(cc3F)c(=O)c(C(=O)O)cn4C3CC3)CC2)cc(OC)c1,> 128

# Test system: Escherichia coli
# Test: Antibacterial activity against extended spectrum beta-lactamases producing Escherichia coli 10-3 after 18 to 24 hrs by NCCLS method
# Type: functional
# In short: as §1
row,Compound,MIC [mg/L]
1,COc1cc(CN2CCN(c3cc4c(cc3F)c(=O)c(C(=O)O)cn4C3CC3)CC2)cc(OC)c1,> 128

# Test system: Staphylococcus aureus
# Test: Antibacterial activity against methicillin-sensitive Staphylococcus aureus 10-14 after 18 to 24 hrs by NCCLS method
# Type: functional
# In short: as §1
row,Compound,MIC [mg/L]
1,COc1cc(CN2CCN(c3cc4c(cc3F)c(=O)c(C(=O)O)cn4C3CC3)CC2)cc(OC)c1,1

# Test system: Escherichia coli
# Test: Antibacterial activity against extended spectrum beta-lactamases producing Escherichia coli 10-4 after 18 to 24 hrs by NCCLS method
# Type: functional
# In short: as §1
row,Compound,MIC [mg/L]
1,COc1cc(CN2CCN(c3cc4c(cc3F)c(=O)c(C(=O)O)cn4C3CC3)CC2)cc(OC)c1,> 128

# Test system: Staphylococcus epidermidis
# Test: Antibacterial activity against methicillin-resistant Staphylococcus epidermidis 10-10 after 18 to 24 hrs by NCCLS method
# Type: functional
# In short: (§2)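 Incubated at 35 °C for 18–24 h under NCCLS (M100-S11) standards. MIC was read as the lowest concentration giving complete inhibition of visible bacterial growth.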
row,Compound,MIC [mg/L]
1,COc1cc(CN2CCN(c3cc4c(cc3F)c(=O)c(C(=O)O)cn4C3CC3)CC2)cc(OC)c1,> 128

# Test system: Staphylococcus epidermidis
# Test: Antibacterial activity against methicillin-resistant Staphylococcus epidermidis 10-13 after 18 to 24 hrs by NCCLS method
# Type: functional
# In short: as §2
row,Compound,MIC [mg/L]
1,COc1cc(CN2CCN(c3cc4c(cc3F)c(=O)c(C(=O)O)cn4C3CC3)CC2)cc(OC)c1,128

# Test system: Klebsiella pneumoniae
# Test: Antibacterial activity against extended spectrum beta-lactamases producing Klebsiella pneumoniae 10-2 after 18 to 24 hrs by NCCLS method
# Type: functional
# In short: as §1
row,Compound,MIC [mg/L]
1,COc1cc(CN2CCN(c3cc4c(cc3F)c(=O)c(C(=O)O)cn4C3CC3)CC2)cc(OC)c1,> 128

# Test system: Staphylococcus aureus
# Test: Antibacterial activity against methicillin-resistant Staphylococcus aureus 10-11 after 18 to 24 hrs by NCCLS method
# Type: functional
# In short: as §2
row,Compound,MIC [mg/L]
1,COc1cc(CN2CCN(c3cc4c(cc3F)c(=O)c(C(=O)O)cn4C3CC3)CC2)cc(OC)c1,128

# Test system: Klebsiella pneumoniae
# Test: Antibacterial activity against Klebsiella pneumoniae 10-3 after 18 to 24 hrs by NCCLS method
# Type: functional
# In short: as §1
row,Compound,MIC [mg/L]
1,COc1cc(CN2CCN(c3cc4c(cc3F)c(=O)c(C(=O)O)cn4C3CC3)CC2)cc(OC)c1,64

# Test system: Pseudomonas aeruginosa
# Test: Antibacterial activity against Pseudomonas aeruginosa 10-20 after 18 to 24 hrs by NCCLS method
# Type: functional
# In short: as §1
row,Compound,MIC [mg/L]
1,COc1cc(CN2CCN(c3cc4c(cc3F)c(=O)c(C(=O)O)cn4C3CC3)CC2)cc(OC)c1,64

# Test system: Pseudomonas aeruginosa
# Test: Antibacterial activity against Pseudomonas aeruginosa 10-15 after 18 to 24 hrs by NCCLS method
# Type: functional
# In short: as §1
row,Compound,MIC [mg/L]
1,COc1cc(CN2CCN(c3cc4c(cc3F)c(=O)c(C(=O)O)cn4C3CC3)CC2)cc(OC)c1,64

# Test system: Staphylococcus epidermidis
# Test: Antibacterial activity against methicillin-sensitive Staphylococcus epidermidis 10-15 after 18 to 24 hrs by NCCLS method
# Type: functional
# In short: as §2
row,Compound,MIC [mg/L]
1,COc1cc(CN2CCN(c3cc4c(cc3F)c(=O)c(C(=O)O)cn4C3CC3)CC2)cc(OC)c1,128

# Test system: Pseudomonas aeruginosa
# Test: Antibacterial activity against Pseudomonas aeruginosa 10-12 after 18 to 24 hrs by NCCLS method
# Type: functional
# In short: as §1
row,Compound,MIC [mg/L]
1,COc1cc(CN2CCN(c3cc4c(cc3F)c(=O)c(C(=O)O)cn4C3CC3)CC2)cc(OC)c1,64

# Test system: Escherichia coli
# Test: Antibacterial activity against Escherichia coli 10-3 after 18 to 24 hrs by NCCLS method
# Type: functional
# In short: as §1
row,Compound,MIC [mg/L]
1,COc1cc(CN2CCN(c3cc4c(cc3F)c(=O)c(C(=O)O)cn4C3CC3)CC2)cc(OC)c1,> 128

# Test system: Klebsiella pneumoniae
# Test: Antibacterial activity against Klebsiella pneumoniae 10-4 after 18 to 24 hrs by NCCLS method
# Type: functional
# In short: as §1
row,Compound,MIC [mg/L]
1,COc1cc(CN2CCN(c3cc4c(cc3F)c(=O)c(C(=O)O)cn4C3CC3)CC2)cc(OC)c1,> 128

# Test system: Staphylococcus aureus
# Test: Antibacterial activity against methicillin-resistant Staphylococcus aureus 10-13 after 18 to 24 hrs by NCCLS method
# Type: functional
# In short: as §2
row,Compound,MIC [mg/L]
1,COc1cc(CN2CCN(c3cc4c(cc3F)c(=O)c(C(=O)O)cn4C3CC3)CC2)cc(OC)c1,> 128

# Test system: Staphylococcus aureus
# Test: Antibacterial activity against methicillin-sensitive Staphylococcus aureus 10-13 after 18 to 24 hrs by NCCLS method
# Type: functional
# In short: as §1
row,Compound,MIC [mg/L]
1,COc1cc(CN2CCN(c3cc4c(cc3F)c(=O)c(C(=O)O)cn4C3CC3)CC2)cc(OC)c1,0.5

# Test system: Escherichia coli
# Test: Antibacterial activity against Escherichia coli 10-1 after 18 to 24 hrs by NCCLS method
# Type: functional
# In short: as §1
row,Compound,MIC [mg/L]
1,COc1cc(CN2CCN(c3cc4c(cc3F)c(=O)c(C(=O)O)cn4C3CC3)CC2)cc(OC)c1,> 128

# Test system: Klebsiella pneumoniae
# Test: Antibacterial activity against extended spectrum beta-lactamases producing Klebsiella pneumoniae 10-3 after 18 to 24 hrs by NCCLS method
# Type: functional
# In short: as §1
row,Compound,MIC [mg/L]
1,COc1cc(CN2CCN(c3cc4c(cc3F)c(=O)c(C(=O)O)cn4C3CC3)CC2)cc(OC)c1,> 128

# Test system: Enterococcus faecalis
# Test: Antibacterial activity against Enterococcus faecalis 10-5 after 18 to 24 hrs by NCCLS method
# Type: functional
# In short: as §1
row,Compound,MIC [mg/L]
1,COc1cc(CN2CCN(c3cc4c(cc3F)c(=O)c(C(=O)O)cn4C3CC3)CC2)cc(OC)c1,128

# Test system: Klebsiella pneumoniae
# Test: Antibacterial activity against Klebsiella pneumoniae 10-2 after 18 to 24 hrs by NCCLS method
# Type: functional
# In short: as §1
row,Compound,MIC [mg/L]
1,COc1cc(CN2CCN(c3cc4c(cc3F)c(=O)c(C(=O)O)cn4C3CC3)CC2)cc(OC)c1,> 128

# Test system: Staphylococcus aureus
# Test: Antibacterial activity against methicillin-resistant Staphylococcus aureus 10-15 after 18 to 24 hrs by NCCLS method
# Type: functional
# In short: as §2
row,Compound,MIC [mg/L]
1,COc1cc(CN2CCN(c3cc4c(cc3F)c(=O)c(C(=O)O)cn4C3CC3)CC2)cc(OC)c1,64

# Test system: Staphylococcus aureus
# Test: Antibacterial activity against Staphylococcus aureus ATCC 2592 after 18 to 24 hrs by NCCLS method
# Type: functional
# In short: as §1
row,Compound,MIC [mg/L]
1,COc1cc(CN2CCN(c3cc4c(cc3F)c(=O)c(C(=O)O)cn4C3CC3)CC2)cc(OC)c1,1

# Test system: Escherichia coli
# Test: Antibacterial activity against Escherichia coli ATCC 25922 after 18 to 24 hrs by NCCLS method
# Type: functional
# In short: as §1
row,Compound,MIC [mg/L]
1,COc1cc(CN2CCN(c3cc4c(cc3F)c(=O)c(C(=O)O)cn4C3CC3)CC2)cc(OC)c1,1

# Test system: Enterococcus faecium
# Test: Antibacterial activity against Enterococcus faecium 10-9 after 18 to 24 hrs by NCCLS method
# Type: functional
# In short: as §1
row,Compound,MIC [mg/L]
1,COc1cc(CN2CCN(c3cc4c(cc3F)c(=O)c(C(=O)O)cn4C3CC3)CC2)cc(OC)c1,> 128

# Test system: Pseudomonas aeruginosa
# Test: Antibacterial activity against Pseudomonas aeruginosa 10-9 after 18 to 24 hrs by NCCLS method
# Type: functional
# In short: as §1
row,Compound,MIC [mg/L]
1,COc1cc(CN2CCN(c3cc4c(cc3F)c(=O)c(C(=O)O)cn4C3CC3)CC2)cc(OC)c1,128

# Test system: Streptococcus pneumoniae
# Test: Antibacterial activity against Streptococcus pneumoniae 10-6 after 18 to 24 hrs by NCCLS method
# Type: functional
# In short: as §1
row,Compound,MIC [mg/L]
1,COc1cc(CN2CCN(c3cc4c(cc3F)c(=O)c(C(=O)O)cn4C3CC3)CC2)cc(OC)c1,> 128

# Test system: Streptococcus pneumoniae
# Test: Antibacterial activity against Streptococcus pneumoniae 10-1 after 18 to 24 hrs by NCCLS method
# Type: functional
# In short: as §1
row,Compound,MIC [mg/L]
1,COc1cc(CN2CCN(c3cc4c(cc3F)c(=O)c(C(=O)O)cn4C3CC3)CC2)cc(OC)c1,8

# Test system: Enterococcus faecium
# Test: Antibacterial activity against Enterococcus faecium 10-6 after 18 to 24 hrs by NCCLS method
# Type: functional
# In short: as §1
row,Compound,MIC [mg/L]
1,COc1cc(CN2CCN(c3cc4c(cc3F)c(=O)c(C(=O)O)cn4C3CC3)CC2)cc(OC)c1,16
